Measurements from ChEMBL document CHEMBL4765234 (J Med Chem, 2016).

Experiments:
[1] = Drug distribution in C57BL/6 mouse skeletal muscle at 3 microg/kg, iv administered as single dose observed at 20 to 40 mins by LC-MS/MS analysis; assay type: ADME, organism-based, Skeletal muscle tissue; details: in vivo, 0.003 mg/kg, time 20-40 min, dose 3 µg/kg
How it was run: (§1)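 Tracer microdose study in fed male C57BL/6 mice: single 3 μg/kg IV dose in 25% HP-BCD. Mice were killed by cervical dislocation, and spleen, ascending colon, skeletal muscle and plasma were sampled at 20 and 40 min.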

[2] = Drug distribution in C57BL/6 mouse spleen at 3 microg/kg, iv administered as single dose observed at 20 to 40 mins by LC-MS/MS analysis; assay type: ADME, organism-based; details: in vivo, 0.003 mg/kg, time 20-40 min, dose 3 µg/kg; how it was run: as §1
[3] = Drug distribution in C57BL/6 mouse colon at 3 microg/kg, iv administered as single dose observed at 20 to 40 mins by LC-MS/MS analysis; assay type: ADME, organism-based; details: in vivo, 0.003 mg/kg, time 20-40 min, dose 3 µg/kg; how it was run: as §1
[4] = Elimination half-life in dog plasma at 5 mg/kg, po or 1 mg/kg, iv by LC/MS/MS analysis; assay type: ADME, organism-based, Canis lupus familiaris
How it was run: (§2)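 Dosing was oral and intravenous in mice, rats or beagle dogs. Blood was drawn at set time points into EDTA and processed to plasma. Plasma was assayed by LC/MS/MS. Clearance, Cmax and terminal half-life were derived by noncompartmental analysis.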

[5] = Drug metabolism in dog plasma assessed as O-dealkylation metabolite formation by LC-MS/MS analysis; assay type: ADME, cell-free, Canis lupus familiaris
[6] = Drug metabolism in mouse hepatocytes assessed as O-dealkylation by measuring 4-((2,3-dihydrospiro[indene-1,4'-piperidine]-1'-yl)methyl)benzoic acid metabolite formation by LC-MS/MS analysis; assay type: ADME, cell-based, Hepatocyte
[7] = Half-life in dog at 5 mg/kg, po or 1 mg/kg, iv by LC/MS/MS analysis; assay type: ADME, organism-based, Canis lupus familiaris; details: in vivo
How it was run: (§3)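 Mice, rats and beagle dogs dosed; blood drawn at set times into EDTA, processed to plasma and assayed by LC/MS/MS. Parameters (clearance, Vdss, terminal half-life, Cmax, Tmax, oral bioavailability) derived by noncompartmental analysis.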

[8] = Drug metabolism in dog hepatocytes assessed as O-dealkylation by measuring 4-((2,3-dihydrospiro[indene-1,4'-piperidine]-1'-yl)methyl)benzoic acid metabolite formation by LC-MS/MS analysis; assay type: ADME, cell-based, Canis lupus familiaris, Hepatocyte
[9] = AUC in hyperglycemic Balb/c mouse plasma at greater than 0.58 mg/kg measured upto 60 mins; assay type: ADME, organism-based; parameters: dose 0.58 mg/kg, time <=60
[10] = Half-life in mouse at 10 mg/kg, po or 1 mg/kg, iv by LC/MS/MS analysis; assay type: ADME, organism-based; details: in vivo; how it was run: as §3
[11] = Clearance in mouse plasma at 10 mg/kg, po or 1 mg/kg, iv by LC/MS/MS analysis; assay type: ADME, organism-based; how it was run: as §2
[12] = Half-life in rat at 10 mg/kg, po or 3 mg/kg, iv by LC/MS/MS analysis; assay type: ADME, organism-based; details: in vivo; how it was run: as §3
[13] = Volume of distribution at steady state in dog at 5 mg/kg, po or 1 mg/kg, iv by LC/MS/MS analysis; assay type: ADME, organism-based, Canis lupus familiaris; details: in vivo, read-out: Vdss; how it was run: as §3
[14] = Tmax in mouse at 10 mg/kg, po or 1 mg/kg, iv by LC/MS/MS analysis; assay type: ADME, organism-based; details: in vivo; how it was run: as §3
[15] = Drug metabolism in rat hepatocytes assessed as O-dealkylation by measuring 4-((2,3-dihydrospiro[indene-1,4'-piperidine]-1'-yl)methyl)benzoic acid metabolite formation by LC-MS/MS analysis; assay type: ADME, cell-based, Hepatocyte
[16] = Cmax in mouse plasma at 10 mg/kg, po or 1 mg/kg, iv by LC/MS/MS analysis; assay type: ADME, organism-based; parameters: dose 10 mg/kg; how it was run: as §2
[17] = AUC in hyperglycemic Balb/c mouse plasma at 5 mg/kg measured upto 60 mins; assay type: ADME, organism-based; parameters: dose 5 mg/kg, time <=60
[18] = Drug metabolism in dog plasma assessed as conjugation with glucuronide metabolite formation by LC-MS/MS analysis; assay type: ADME, cell-free, Canis lupus familiaris
[19] = Drug metabolism in rat hepatocytes assessed as demethylation by LC-MS/MS analysis; assay type: ADME, cell-based, Hepatocyte
[20] = Apparent clearance in type 2 diabetic mellitus human at 1080 mg, po administered as single dose; assay type: ADME, organism-based; details: in vivo
How it was run: (§4)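 Type 2 diabetic subjects each received a single oral dose. Plasma drug levels were followed over time. Parameters were derived by noncompartmental analysis and reported as geometric means with CV%. CL/F is apparent total clearance and Vz/F is apparent terminal-phase volume.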

[21] = Volume of distribution at steady state in mouse at 3 mg/kg, po or 1 mg/kg, iv by LC/MS/MS analysis; assay type: ADME, organism-based; details: in vivo, read-out: Vdss
How it was run: (§5)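 Dosed to mice, rats or beagle dogs. Blood collected at selected time points with EDTA anticoagulant, processed to plasma and analysed by LC/MS/MS. Parameters obtained by noncompartmental analysis.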

[22] = Volume of distribution at steady state in rat at 3 mg/kg, po or 1 mg/kg, iv by LC/MS/MS analysis; assay type: ADME, organism-based; details: in vivo, read-out: Vdss; how it was run: as §5
[23] = Drug metabolism in dog plasma assessed as metabolite formation by LC-MS/MS analysis; assay type: ADME, cell-free, Canis lupus familiaris
[24] = Apparent clearance in type 2 diabetic mellitus human at 270 mg, po administered as single dose; assay type: ADME, organism-based; details: in vivo; how it was run: as §4
[25] = Drug metabolism in mouse hepatocytes assessed as demethylation by LC-MS/MS analysis; assay type: ADME, cell-based, Hepatocyte
[26] = AUC ( 0 to infinity) in type 2 diabetic mellitus human at 540 mg, po administered as single dose; assay type: ADME, organism-based; parameters: route oral, time infinity, dose 540 mg; details: in vivo; how it was run: as §4
[27] = Apparent volume of distribution in type 2 diabetic mellitus human at 1080 mg, po administered as single dose; assay type: ADME, organism-based; details: in vivo, read-out: Vz/F; how it was run: as §4
[28] = Half life in type 2 diabetic mellitus human at 1080 mg, po administered as single dose; assay type: ADME, organism-based; details: in vivo; how it was run: as §4
[29] = Half life in type 2 diabetic mellitus human at 540 mg, po administered as single dose; assay type: ADME, organism-based; details: in vivo
[30] = Tmax in type 2 diabetic mellitus human at 1080 mg, po administered as single dose; assay type: ADME, organism-based; details: in vivo
How it was run: (§6)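 Single oral dose given to type 2 diabetic subjects; plasma drug levels followed over time. Cmax, Tmax, terminal half-life, AUC(0−∞), CL/F and Vz/F obtained by noncompartmental analysis and reported as geometric means with CV%.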

[31] = AUC ( 0 to infinity) in type 2 diabetic mellitus human at 270 mg, po administered as single dose; assay type: ADME, organism-based; parameters: time infinity, route oral, dose 270 mg; details: in vivo; how it was run: as §4
[32] = Clearance in human hepatocytes by LC-MS/MS analysis; assay type: ADME, cell-based, Hepatocyte
[33] = AUC ( 0 to infinity) in type 2 diabetic mellitus human at 1080 mg, po administered as single dose; assay type: ADME, organism-based; parameters: time infinity, route oral, dose 1080 mg; details: in vivo; how it was run: as §4
[34] = Apparent clearance in type 2 diabetic mellitus human at 540 mg, po administered as single dose; assay type: ADME, organism-based; details: in vivo; how it was run: as §4
[35] = Tmax in type 2 diabetic mellitus human at 270 mg, po administered as single dose; assay type: ADME, organism-based; details: in vivo; how it was run: as §6
[36] = Half life in type 2 diabetic mellitus human at 270 mg, po administered as single dose; assay type: ADME, organism-based; details: in vivo; how it was run: as §4
[37] = Clearance in rat plasma at 3 mg/kg, po or 1 mg/kg, iv by LC/MS/MS analysis; assay type: ADME, organism-based
How it was run: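 Mice, rats and beagle dogs were dosed. Blood was collected into EDTA at set time points and processed to plasma for LC/MS/MS bioanalysis. Parameters were derived by noncompartmental analysis.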

[38] = Drug metabolism in dog hepatocytes assessed as oxidation by LC-MS/MS analysis; assay type: ADME, cell-based, Canis lupus familiaris, Hepatocyte
[39] = Drug metabolism in mouse hepatocytes assessed as oxidation by LC-MS/MS analysis; assay type: ADME, cell-based, Hepatocyte
[40] = AUC in hyperglycemic Balb/c mouse plasma at 5.6 mg/kg measured upto 60 mins; assay type: ADME, organism-based; parameters: dose 5.6 mg/kg, time <=60

With CC#C[C@@H](CC(=O)O)c1ccc(OCc2ccc(CN3CCC4(C=Cc5ccccc54)CC3)s2)cc1 as the compound, how does the Drug uptake [1] read?
The Drug uptake was “Active”.

What about the Drug uptake [2] of the same compound?
Its Drug uptake is “Active”.

What about the Drug uptake [3] of the same compound?
The Drug uptake was “Active”.

Which half-life [4] does the source give for CC#C[C@@H](CC(=O)O)c1ccc(OCc2ccc(CN3CCC4(C=Cc5ccccc54)CC3)cc2)cc1 [LY2881835] here?
Its half-life is 5.05 h.

And the Drug metabolism [5]?
Its Drug metabolism is “Metabolite_Detected”.

What about the Drug metabolism [6] of the same compound?
The Drug metabolism was “Metabolite_Detected”.

What about the half-life [7] of the same compound?
The half-life was 5.05 h.

What about the Drug metabolism [8] of the same compound?
Its Drug metabolism is “Metabolite_Detected”.

And the AUC at 1 h [9]?
The AUC at 1 h was 218 ng·h/mL.

And the half-life [10]?
Its half-life is 2.1 h.

And the clearance [11]?
The clearance was 20.4 mL/min/kg.

And the half-life [12]?
The half-life was 2.1 h.

And the Vd [13]?
Its Vd is 0.8 L/kg.

And the Tmax [14]?
The Tmax was 0.5 h.

What about the Drug metabolism [15] of the same compound?
The Drug metabolism was “Metabolite_Detected”.

And the Cmax [16]?
The Cmax was 1100 ng/mL.

Which AUC at 1 h [17] does the source give for CC#C[C@@H](CC(=O)O)c1ccc(OCc2ccc(CN3CCCc4cccc(OC)c43)s2)cc1 here?
The AUC at 1 h was 4930 ng·h/mL.

And the Drug metabolism [18]?
Its Drug metabolism is “Metabolite_Detected”.

And the Drug metabolism [19]?
Its Drug metabolism is “Metabolite_Detected”.

What about the CL/F [20] of the same compound?
The CL/F was 185 mL/min.

What about the Vd [21] of the same compound?
The Vd was 3.9 L/kg.

And the Vd [22]?
Its Vd is 1.2 L/kg.

What about the Drug metabolism [23] of the same compound?
The Drug metabolism was “Metabolite_Detected”.

And the CL/F [24]?
Its CL/F is 232 mL/min.

What about the Drug metabolism [25] of the same compound?
The Drug metabolism was “Metabolite_Detected”.

What about the AUC(0-inf) [26] of the same compound?
Its AUC(0-inf) is 41400 ng·h/mL.

And the Vd/F [27]?
Its Vd/F is 358 L.

And the half-life [28]?
Its half-life is 22.4 h.

What about the half-life [29] of the same compound?
The half-life was 14.5 h.

And the Tmax [30]?
The Tmax was 4 h.

What about the AUC(0-inf) [31] of the same compound?
The AUC(0-inf) was 19400 ng·h/mL.

And the CLH [32]?
Its CLH is 0.17 h⁻¹.

And the AUC(0-inf) [33]?
The AUC(0-inf) was 97300 ng·h/mL.

What about the CL/F [34] of the same compound?
The CL/F was 217 mL/min.

And the Tmax [35]?
Its Tmax is 2.75 h.

And the half-life [36]?
Its half-life is 12.1 h.

What about the clearance [37] of the same compound?
The clearance was 3.8 mL/min/kg.

With CC#C[C@@H](CC(=O)O)c1ccc(OCc2ccc(CN3CCC4(CCc5ccccc54)CC3)s2)cc1 as the compound, how does the Vd [21] read?
The Vd was 1.6 L/kg.

And the Vd [22]?
The Vd was 0.8 L/kg.

And the Drug metabolism [23]?
Its Drug metabolism is “Metabolite_Notdetected”.

What about the CLH [32] of the same compound?
Its CLH is 0.23 h⁻¹.

And the Drug metabolism [38]?
The Drug metabolism was “Metabolite_Detected”.

What about the Drug metabolism [39] of the same compound?
Its Drug metabolism is “Metabolite_Detected”.

What about the clearance [37] of the same compound?
The clearance was 20 mL/min/kg.

And the AUC at 1 h [40]?
The AUC at 1 h was 898 ng·h/mL.
